Laboratory results published in PMC12849484 (Microbial Cell Factories, 2025).

Columns and labels:
[1] = system: Synechocystis sp. PCC 6803; experiment: Growth curves; assay type: cell-based; details: OD730 over 72 h, triplicates
Summary of the method: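 Synechocystis subcultures in BG11 (10 mL, starting OD730 0.2) were pre-incubated 23 h, then given test conjugate from a 1 mM water stock to final 2, 4, 6, 8 or 10 µM. Controls were untreated cells and 10 µM non-specific CPP-PNA. Hour 0 was 1 h after addition. OD730 was followed over time; triplicates, mean ± SD.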

[2] = system: D-lactate-pyruvate pathway in Synechocystis sp. PCC 6803 cells; experiment: LC-MS quantification of intracellular pyruvate and surrounding metabolites; assay type: cell-based; details: 10 µM, normalized to WT
Summary of the method: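 Cells were exposed to test conjugate at final 10 µM, with untreated wild-type and Δddh strain as comparators, and sampled at 24 and 48 h. For each sample, 8 mL culture was membrane-filtered (0.2 µm) and extracted; the aqueous phase was dried and analysed by LC-MS against 1–100 µg/mL standards. Values were normalized to untreated wild-type; ≥3 replicates; ANOVA.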

Sequence | growth inhibition at 10 µM [1] | D-lactate level at 24 h ([2]; 24 h, N = 3) | change in acetyl-CoA concentration ([2]; 24 h, N = 3) | change in malate concentration ([2]; 24 h, N = 3) | change in phosphoenolpyruvate (PEP) concentration ([2]; 24 h, N = 3) | increase in pyruvate compared to untreated wild-type ([2]; 24 h, N = 3) [fold] | increase in D-lactate accumulation compared to wild-type ([2]; 48 h post-treatment, at least three replicates) [fold]
CTCATAGATC [CPP-ncPNA] | no growth inhibition | – | – | – | – | – | –
TTCATGACGA [CPP-Syn6803ddh] | – | consistently low | minimal or no changes | minimal or no changes | minimal or no changes | 2.5 | 3
